Assay [1] relates to RBL-2H3. The assay can be described thus: Inhibition of uptake of [14C]anandamide pre-incubated for 1 hr with intact RBL2H3 cells expressing AEA membrane transporter. The format is functional, cell-based. The following applies: Rattus norvegicus. Summed up: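 RBL-2H3 cells preincubated with compound 60 min at 25 °C under normal lab light. Cells then washed 3× with medium containing 0.2% BSA and 2× with BSA-free medium, then given [14C]AEA for 5 min without inhibitor. Uptake was taken as residual [14C]AEA in the medium (CHCl3/CH3OH 2:1 extraction, scintillation counting). IC50, N = 3.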

Assay [2] concerns the target T1, Fatty-acid amide hydrolase 1 (Rattus norvegicus, UniProt P97612).
T1 sequence (P97612 whole entry): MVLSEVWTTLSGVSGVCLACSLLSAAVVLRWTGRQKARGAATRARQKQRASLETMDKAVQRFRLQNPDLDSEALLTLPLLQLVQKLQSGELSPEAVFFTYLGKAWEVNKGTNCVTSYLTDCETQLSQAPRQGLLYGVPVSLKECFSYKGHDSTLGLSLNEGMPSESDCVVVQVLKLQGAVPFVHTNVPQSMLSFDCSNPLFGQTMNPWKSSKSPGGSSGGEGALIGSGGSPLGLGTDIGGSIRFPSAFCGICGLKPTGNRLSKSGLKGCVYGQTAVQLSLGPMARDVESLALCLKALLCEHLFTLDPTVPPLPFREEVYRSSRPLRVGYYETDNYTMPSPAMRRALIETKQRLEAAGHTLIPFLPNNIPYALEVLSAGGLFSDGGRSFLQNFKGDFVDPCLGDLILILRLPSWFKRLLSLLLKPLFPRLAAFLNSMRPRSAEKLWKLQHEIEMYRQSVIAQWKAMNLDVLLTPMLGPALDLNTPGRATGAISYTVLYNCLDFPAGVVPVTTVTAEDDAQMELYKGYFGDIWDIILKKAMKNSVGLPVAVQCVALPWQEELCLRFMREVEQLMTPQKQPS
The assay can be described thus: Inhibition of [14C]anandamide hydrolysis in rat brain membrane.

For assay [3], the system named is RBL-2H3. The assay can be described thus: Inhibition of uptake of [14C]anandamide co-incubated with RBL2H3 cells expressing AEA membrane transporter. Format: functional, cell-based. The following applies: Rattus norvegicus. The gist of the method: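 RBL-2H3 cells incubated with [14C]AEA for 5 min at 37 °C with increasing compound concentrations, sometimes after a 10 min preincubation with compound. Uptake was taken as residual [14C]AEA in the medium after CHCl3/CH3OH 2:1 extraction and scintillation counting. Nonspecific binding was measured with 100 µM AEA. IC50 calculated, mean ± SE, N = 3.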

The target of assay [4] is T1, Fatty-acid amide hydrolase 1. The assay can be described thus: Inhibition of [14C]anandamide hydrolysis in rat brain membrane in the absence of UV irradiation. The format is functional, cell membranes.
Assay [5] has as its system C6. The assay can be described thus: Inhibition of [14C]anandamide uptake in C6 cells expressing AEA membrane transporter in dark at 10 uM. The format is functional. The following applies: Rattus norvegicus. The gist of the method: (§1)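 Rat C6 glioma cells preincubated with compound 8 min at 25 °C, either in the dark or under UV light (315-400 nm, 125W). Cells then washed 3× with medium containing 0.2% BSA and 2× with BSA-free medium, then given [14C]AEA for 5 min with no inhibitor present. Uptake was taken as residual [14C]AEA in the medium (CHCl3/CH3OH 2:1 extraction, scintillation counting). Nonspecific binding was measured with 100 µM AEA. Values are % inhibition, mean ± SE, N = 3 or 6.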

For assay [6], the system named is C6. The assay can be described thus: Inhibition of [14C]anandamide uptake in C6 cells expressing AEA membrane transporter under UV irradiation at 10 uM. The following applies: Rattus norvegicus, C6, light or radiation study. Format: functional. Summed up: as §1
Assay [7] concerns C6. The assay can be described thus: Inhibition of [14C]anandamide uptake in C6 cells expressing AEA membrane transporter under UV irradiation at 5 uM. Format: functional. The following applies: Rattus norvegicus, C6, light or radiation study. Summed up: as §1
For assay [8], the system named is C6. The assay can be described thus: Inhibition of [14C]anandamide uptake in C6 cells expressing AEA membrane transporter in dark at 5 uM. Format: functional. The conditions noted are these: Rattus norvegicus. The gist of the method: as §1

As usually defined, the IC50 is the midpoint of a concentration-inhibition curve. For the compound `CCCCCCCC/C=C\CCCCCCCC(=O)N[C@@H](Cc1ccc(O)cc1)C(=O)COC(=O)c1c(Cl)cccc1Cl`, the IC50 with RBL-2H3 [1] is over 25 µM; in assay [2], over 50 µM; in the assay with RBL-2H3 [3], 16.1 µM; in assay [4], over 50 µM.
Turning to `CCCCCCCC/C=C\CCCCCCCC(=O)N[C@@H](CO)Cc1ccc(C(=O)c2ccc(O)cc2)cc1`, the IC50 in the assay on RBL-2H3 [3] was determined as 8.1 µM.
`O=C(CCCCCCC/C=C\CCOC(=O)c1ccccc1)N[C@H](CO)Cc1ccc(O)cc1`: the figures for the concentration for half-maximal inhibition (IC50) (in assay [2]; with RBL-2H3 [3]; in assay [4]) were over 50 µM, over 25 µM and over 50 µM, respectively.
As for `O=C(CCCCCCC/C=C\CCCCCCCCBr)N[C@H](CO)Cc1ccc(O)cc1`, the figures for the IC50 in the assay with RBL-2H3 [1] and in the assay on RBL-2H3 [3] were over 25 µM and 10.2 µM, respectively.
Regarding `CCCCCCCC/C=C\CCCCCCCC(=O)N[C@H](Cc1ccc(O)cc1)C(=O)COC(=O)c1c(Cl)cccc1Cl`, the IC50 is over 25 µM with RBL-2H3 [1], over 50 µM in assay [2], 7.5 µM in the assay on RBL-2H3 [3] and over 50 µM in assay [4].
A word on the inhibition: it is the drop in the measured response relative to a control, in per cent. In the case of `[N-]=[N+]=Nc1ccc(I)cc1C(=O)OCC/C=C\CCCCCCCC(=O)N[C@H](CO)Cc1ccc(O)cc1`, the concentration for half-maximal inhibition (IC50) is over 50 µM in assay [2], 11 µM in the assay on RBL-2H3 [3] and over 50 µM in assay [4]. In addition, the inhibition at 10 µM stood at 32.8% in the assay on C6 [5] and 60% with C6 [6].
Regarding `CCCCCCCC/C=C\CCCCCCCC(=O)N[C@@H](CO)Cc1ccc(C(=O)C=[N+]=[N-])cc1`, the IC50 in the assay with RBL-2H3 [3] was over 25 µM.
On the same count and under the same terms, as for `N#CCCCCCCCC/C=C\CCCCCCCC(=O)N[C@@H](CO)Cc1ccc(O)cc1`, the figure is over 25 µM.
For `CCCCCCCC/C=C\CCCCCCCC(=O)N[C@H](CO)Cc1ccc(C(=O)c2ccc(O)cc2)cc1`, the inhibition at 5 µM was 68.6% with C6 [7] and 28.3% in the assay with C6 [8]. In addition, the figures for the inhibition at 10 µM in the assay on C6 [5] and in the assay on C6 [6] were 73.6% and 73.2%, respectively. The half-maximal inhibitory concentration (IC50) in the assay with RBL-2H3 [3] was 10.1 µM.
`O=C(CCCCCCC/C=C\CCCCCCCCBr)N[C@@H](CO)Cc1ccc(O)cc1`: the IC50 with RBL-2H3 [3] was 20.1 µM.
As to `CCCCCCCC/C=C\CCCCCCCC(=O)N[C@H](Cc1ccc(O)cc1)C(=O)CCl`, the half-maximal inhibitory concentration (IC50) in assay [2] was over 50 µM; in the assay on RBL-2H3 [3], over 25 µM; in assay [4], over 50 µM.
Take `CCCCCCCC/C=C\CCCCCCCC(=O)N[C@@H](Cc1ccc(O)cc1)C(=O)CI`: the figures for the half-maximal inhibitory concentration (IC50) (in assay [2]; in the assay on RBL-2H3 [3]; in assay [4]) were over 50 µM, over 25 µM and over 50 µM, respectively.
In the case of `O=C(CCCCCCC/C=C\CCCCCCCCI)N[C@@H](CO)Cc1ccc(O)cc1`, the IC50 with RBL-2H3 [1] is over 25 µM; in the assay on RBL-2H3 [3], 14 µM.
Turning to `CCCCCCCC/C=C\CCCCCCCC(=O)N[C@H](CO)Cc1ccc(C(=O)c2ccccc2)cc1`, the inhibition at 5 µM in the assay on C6 [7] worked out at 30.3%; in the assay on C6 [8], 37.5%. The inhibition at 10 µM in the assay on C6 [5] came out at 65.8%; in the assay on C6 [6] it was 57.2%. Besides, in the assay with RBL-2H3 [3], the half-maximal inhibitory concentration (IC50) amounted to 6 µM.
Regarding `CCCCCCCC/C=C\CCCCCCCC(=O)N[C@H](Cc1ccc(O)cc1)C(=O)CI`, the concentration for half-maximal inhibition (IC50) was over 50 µM in assay [2], over 25 µM in the assay on RBL-2H3 [3] and over 50 µM in assay [4].
As to `O=C(CCCCCCC/C=C\CCCCCCCCI)N[C@H](CO)Cc1ccc(O)cc1`, the IC50 in the assay on RBL-2H3 [1] was over 25 µM; with RBL-2H3 [3], 10.8 µM.
Turning to `CCCCCCCC/C=C\CCCCCCCC(=O)N[C@H](CO)Cc1ccc(C(=O)CCl)cc1`, the IC50 in the assay with RBL-2H3 [3] was over 25 µM.
Same read-out and setting: as for `CCCCCCCC/C=C\CCCCCCCC(=O)N[C@H](CO)Cc1ccc(C(=O)C=[N+]=[N-])cc1`, the figure is over 25 µM; as for `CCCCCCCC/C=C/CCCCCCCC(=O)N[C@H](CO)Cc1ccc(C(=O)c2ccccc2)cc1`, 10 µM.
In the case of `CCCCCCCC/C=C\CCCCCCCC(=O)N[C@@H](Cc1ccc(O)cc1)C(=O)CCl`, the 50% inhibitory concentration (IC50) was over 25 µM with RBL-2H3 [1], over 50 µM in assay [2], 10 µM with RBL-2H3 [3] and over 50 µM in assay [4].
`N#CCCCCCCCC/C=C\CCCCCCCC(=O)N[C@H](CO)Cc1ccc(O)cc1`: the IC50 with RBL-2H3 [3] came to 23.1 µM.

Source of the values: ChEMBL document CHEMBL1146089, “Development of the first potential covalent inhibitors of anandamide cellular uptake” (J Med Chem, 2006).
